Source: PubChem BioAssay (several laboratories)
Exocytosis inh = LAMP-1 surface exposure blockers, TALL-104 cells – cell-based, flow cytometry, MLPCN library, primary screen | hit rate 0.66% among 360,000 | TALL-104 LAMP-1 surface exposure; cells stimulated with thapsigargin and PMA | AID 651702, 2012 | inhibition, % at 10 µM;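 active means inhibition above about 55%, limit read from the data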
UPR CHOP act = activators of apoptotic CHOP UPR arm, primary screen, cell-based, CHO-CHOP luciferase reporter, luminescence, uHTS. UPR activation; percent of tunicamycin response over DMSO baseline. activation, % at 10 µM. hit rate 0.34% among 330,000. AID 449763, 2010;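 active means at 10 µM dose, activation of 40% or more, normalized to positive control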;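 further: 100% = tunicamycin at 10 µg/mL and 0% = DMSO alone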
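Dosing – one dose, 10 µM in 0.5% DMSO · System – CHO-CHOP cells, stable luciferase reporter of PERK-eIF2a-CHOP signalling · Input – 500 cells/well · Control set – tunicamycin 10 µg/mL final as positive, DMSO-only wells as negative · Timing – 6 h compound treatment, 37 °C · Measure – % activation vs tunicamycin · Technique – luminescence read with Steady-Glo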
UPR XBP1 act = activators of adaptive XBP1 UPR arm, primary screen, cell-based, CHO-XBP1 luciferase reporter, luminescence, uHTS; AID 463104, 2010; hit rate 0.33% among 330,000; IRE1-XBP1 UPR activation; percent of tunicamycin response, DMSO as zero; activation, % at 20 µM;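 active means versus positive control, 20 µM dose yields 30% or more activation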;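 further: 100% = tunicamycin at 10 µg/mL and 0% = DMSO only wells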
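Material: CHO-XBP1 cells stably carrying IRE1-XBP1-driven luciferase reporter / Amount: 1000 cells per well / Compound: 20 µM, 1% DMSO / Times: 6 h treatment, 37 °C / Detection: luciferase luminescence / Measure: % activation of reporter signal versus tunicamycin and DMSO controls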
ABHD5 PLIN5 PPI = ABHD5-PLIN5 interaction inhibitors, primary screen, cell lysate, split luciferase complementation, luminescence; inhibition, % at 4 µM; hit rate 0.78% among 360,000; Split G. princeps luciferase complementation, 4 h; AID 602281, 2012;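 active means inhibition above the mean inhibition across every tested compound plus 3 SD, cut at about 22% in these data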;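 further: 0% = DMSO only wells and the 100% control is not disclosed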
Target sequence (Q00G26 whole entry, looked up): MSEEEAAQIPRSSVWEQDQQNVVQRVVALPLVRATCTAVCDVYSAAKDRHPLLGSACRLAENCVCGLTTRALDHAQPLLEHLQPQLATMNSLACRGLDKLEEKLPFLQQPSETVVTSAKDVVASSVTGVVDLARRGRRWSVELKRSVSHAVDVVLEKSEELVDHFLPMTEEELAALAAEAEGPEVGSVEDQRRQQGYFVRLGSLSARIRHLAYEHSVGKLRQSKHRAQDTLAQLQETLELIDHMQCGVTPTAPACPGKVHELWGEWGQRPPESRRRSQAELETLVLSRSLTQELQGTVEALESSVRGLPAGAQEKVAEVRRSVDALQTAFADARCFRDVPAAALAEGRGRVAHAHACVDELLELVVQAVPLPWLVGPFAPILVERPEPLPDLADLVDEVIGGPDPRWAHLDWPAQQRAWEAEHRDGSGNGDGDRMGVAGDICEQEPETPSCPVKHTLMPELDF
Target sequence (Q8WTS1 whole entry, looked up): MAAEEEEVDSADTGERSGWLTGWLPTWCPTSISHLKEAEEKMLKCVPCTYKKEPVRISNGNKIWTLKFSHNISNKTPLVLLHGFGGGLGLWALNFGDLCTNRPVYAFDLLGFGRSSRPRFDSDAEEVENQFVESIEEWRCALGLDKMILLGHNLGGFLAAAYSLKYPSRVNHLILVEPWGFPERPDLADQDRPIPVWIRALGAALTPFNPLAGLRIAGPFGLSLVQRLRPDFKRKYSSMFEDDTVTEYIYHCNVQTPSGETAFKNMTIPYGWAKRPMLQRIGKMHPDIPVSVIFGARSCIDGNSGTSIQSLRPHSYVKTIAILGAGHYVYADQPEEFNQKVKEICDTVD
Mdm2 MdmX PPI = inhibitors of human Mdm2-MdmX association, primary screen, cell-based, luminescence, split luciferase, SaOS-2, uHTS | inhibition, % at 8 µM | hit rate 3% among 330,000 | Protein Mdm4 (Homo sapiens) + E3 ubiquitin-protein ligase Mdm2 (Homo sapiens), … | SaOS-2 split-luciferase Mdm2/MdmX complementation;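 active means inhibition of at least 50% at 8 µM in the primary screen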
CHOP UPR conf = activators of apoptotic CHOP UPR arm, confirmation, cell-based, CHO-CHOP luciferase reporter, single concentration; hit rate 64% among 1,000; CHO-CHOP cells, CHOP-luciferase reporter luminescence; percent of tunicamycin response, DMSO as zero; shares compounds with UPR CHOP act; activation, % at 10 µM; in the data active means activation above about 33%;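 further: 0% = DMSO wells and 100% = tunicamycin 10 µg/mL wells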
An asterisk follows results filed as active; . = no result shown. Only some compounds are listed: those with a hit (about 4% of all), similar ones and a draw of the others.

SMILES | Exocytosis inh | UPR CHOP act | UPR XBP1 act | ABHD5 PLIN5 PPI | Mdm2 MdmX PPI | CHOP UPR conf
N#CC12COC3(CCCCC3C1(C#N)C#N)OC2=N (centres undefined) | -4.4 | 46.2* | -2.5 | 2.1 | 4.9 | 43.2*
CC(NC(=O)c1ccc([N+](=O)[O-])o1)C12CC3CC(CC(C3)C1)C2 (centres undefined) | -1.3 | 84.7* | -4.9 | -8.6 | 43.9 | 14.8
O=C(CN1CCN(S(=O)(=O)c2ccc(Br)cc2)CC1)c1ccc(O)c(O)c1 | -9.0 | 61.3* | 29.6 | 7.5 | 22.3 | 7.0
N#Cc1ccc(-c2csc(NNC(=O)c3ccccc3)n2)cc1 | -7.8 | 1.6 | -0.5 | -8.7 | 39.7 | .
CCOC(=O)C(=Cc1ccc(F)cc1)C(=O)OCC | . | 122.1* | -6.7 | . | 44.7 | 140.4*
COc1ccc(OC)c(N=Cc2c(O)c3ccccc3oc2=O)c1 | -5.2 | 133.9* | 219.5* | 6.8 | 21.3 | 113.6*
O=C(CN1CCN(c2ccccc2F)CC1)c1ccc(O)c(O)c1 | 11.4 | 108.1* | 49.5* | -11.9 | 19.1 | 40.6*
O=C(NCC(=O)N(c1ccccc1F)C(C(=O)NC1CCCC1)c1ccncc1)c1ccco1 (centres undefined) | -4.5 | 0.3 | 2.3 | 3.8 | 22.9 | .
[O-]/[N+](=C\c1ccccc1)c1ccccc1 | 0.8 | 2.8 | 1.7 | -1.1 | 18.0 | .
CC(C)Sc1nc2sc(-c3ccccc3)cc2c(=O)n1N | -1.4 | 1.2 | -2.6 | -2.5 | 11.1 | .
N#CC1(C#N)COC23CCCCC2C1(C#N)C(=N)O3 (centres undefined) | -0.8 | 64.7* | -4.1 | 0.7 | 4.7 | 54.7*
COc1cc(CNc2ccc3[nH]c(=O)[nH]c3c2)cc(Br)c1OCc1ccccc1F | 1.2 | 83.4* | 2.3 | 3.2 | 3.4 | 46.3*
Cc1cc(C)nc(Sc2ccc([N+](=O)[O-])cc2[N+](=O)[O-])n1 | 4.8 | 17.3 | -3.4 | -1.8 | 39.4 | .
COc1ccc(-n2nc3c(c2NC(=O)CCl)CSC3)cc1 | -2.1 | 49.4* | -5.5 | -2.7 | 46.5 | 3.7
CC(C)N=c1scc(-c2ccco2)n1/N=C/c1ccc(O)c(O)c1 | 20.1 | 159.2* | 20.1 | -3.7 | 5.5 | 127.0*
COc1ccc(Cl)cc1NC(=S)N(Cc1ccc(C(=O)O)cc1)Cc1ccc(OC)c(OC)c1 | 6.1 | 3.0 | 1.4 | 6.3 | 14.2 | .
COc1ccc(C2SCCN2S(=O)(=O)c2ccc(NC(C)=O)cc2)cc1OC (centres undefined) | -6.0 | 1.5 | 6.8 | 2.2 | 9.3 | .
Cc1ccc(Nc2nc(-c3ccncc3)cs2)cc1 | -0.7 | 5.2 | -3.4 | -0.1 | -79.3 | .
Cc1cccc(N2CC(C(=O)Nc3ccccc3N3CCOCC3)CC2=O)c1C (centres undefined) | -1.6 | 1.4 | -0.1 | -1.2 | 3.0 | .
Cc1ccc(S(=O)(=O)N2[C@@H](CO)CO[C@H]2CC(=O)c2cccc3ccccc23)cc1 | -7.4 | . | . | 2.3 | . | .
CCOCc1nnc(NC(=O)c2c(-c3ccccc3)noc2C)s1 | -10.1 | 0.8 | -1.4 | 0.7 | 13.4 | .
COc1cc(-c2ccc3c(=O)c4ccccc4sc3c2)cc(OC)c1OC | -9.4 | 2.6 | 0.9 | -2.7 | 40.5 | .
O=C(/C=C/c1ccc([N+](=O)[O-])cc1)/C=C/c1ccco1 | 53.4 | 56.6* | -2.1 | 62.8* | 13.8 | 108.4*
CC(OC(=O)c1c[nH]c2ccccc12)C(=O)N1CCCC1 (centres undefined) | 16.6 | 89.5* | -1.4 | 0.7 | -2.3 | -1.4
N=C1/C(=C/c2cccn2-c2ccc([N+](=O)[O-])cc2)C(=O)N=C2SC=CN12 | 17.7 | 53.9* | 8.0 | -4.8 | 45.0 | 13.8
SMILES | Exocytosis inh | UPR CHOP act | UPR XBP1 act | ABHD5 PLIN5 PPI | Mdm2 MdmX PPI | CHOP UPR conf
CC(NC(=O)C12CC3CC(CC(C3)C1)C2)C(=O)NN=Cc1ccc([N+](=O)[O-])o1 (centres undefined) | -1.5 | 197.3* | 4.8 | -6.0 | 39.8 | 0.0
Cc1ccc(C(=O)/C=C/c2ccc(-c3ccc(C)cc3)o2)cc1 | 71.5* | 94.1* | 17.5 | 13.9 | -2.5 | -1.3
O=C(CCN1C(=O)c2ccccc2S1(=O)=O)Nc1ccc2c(c1)OCCO2 | 8.0 | 1.4 | -0.7 | 15.1 | 9.3 | .
O=C1C(=Cc2cccs2)C(=O)c2ccccc21 | -1.3 | -0.1 | -4.2 | 14.1 | 0.2 | .
COC(=O)c1c(NC(=O)CSc2ncnc3[nH]ncc23)sc2c1CCC2 | 0.2 | 2.8 | -1.5 | -6.1 | 7.6 | .
CCNc1ccccc1CP(=O)(c1ccccc1)c1ccccc1O (centres undefined) | . | 186.5* | -1.1 | . | 13.1 | 36.8*
O=C(Cn1nnnc1CN1CCOCC1)N1CCC(c2cccc(Cl)c2)C1 (centres undefined) | 2.3 | 1.3 | -3.1 | 2.8 | 15.2 | .
CCOc1ccccc1-c1nc(-c2ccc(NC(=O)Cc3ccccc3OC)cc2)no1 | -1.3 | 1.6 | -0.2 | 0.4 | 5.6 | .
Cc1ccc2nc(-c3ccc(O)c(O)c3)cn2c1 | -1.7 | 155.4* | 0.6 | -2.8 | -57.6 | 61.0*
N#C/C(=C/c1ccc(N2CCCCCC2)o1)c1ccc(F)cc1 | 23.1 | 98.4* | 0.4 | 70.7* | 46.6 | 21.9
CC(C)(C)C1=CC(=O)C(=O)C(C(C)(C)C)=C1 | 9.4 | 144.3* | 0.2 | 1.0 | 18.4 | 326.4*
CC(=O)c1cccc(NC(=O)CSc2ncc(C(=O)Nc3ccccc3)c(=O)n2C)c1 | -1.0 | 298.9* | -3.7 | -3.6 | 14.1 | 459.5*
CC(C)(C)c1cnnn1-c1ccc(C(=O)CCl)cc1 | -2.5 | 55.6* | -4.7 | 3.1 | 48.4 | -10.9
O=[N+]([O-])c1cc(-c2csc(NCCc3nc4cc(Cl)c(Cl)cc4n3CCCO)n2)ccc1Cl | 19.6 | -0.9 | -3.1 | 5.1 | 8.3 | .
O=C(N/N=C/c1ccccn1)c1ccc(Cl)c(Cl)c1 | 10.5 | 207.9* | 0.6 | 3.3 | 42.0 | 233.0*
COC(=O)C1=C(C)N(c2ccc(C)c(C)c2)/C(=C/c2cccs2)C1=O | -5.5 | 90.2* | 14.6 | -3.1 | 19.8 | 50.5*
CC(=O)NC(CC(=O)OCC(=O)c1c(N)n(C)c(=O)n(C)c1=O)c1ccccc1 (centres undefined) | 17.1 | -0.5 | -4.2 | 4.4 | -13.7 | .
O=C(NCCN1CCOCC1)c1ccc2c(c1)N(Cc1ccc(F)cc1)C(=O)CS2 | -0.5 | -1.9 | -1.7 | -3.0 | 1.8 | .
